# Reference: ChEMBL document CHEMBL5649170, “Sustained microglial depletion with CSF1R inhibitor impairs parenchymal plaque development in an Alzheimer's disease model” (Nat Commun, 2019)
# Activity calls are given as the source filed them. The rule behind the calls is not given here.
# Experiments:
# [1] = system: Mus musculus; test: Effect on circulating leukocytes in wildtype mouse assessed as percentage of CD45+/PI- cells expressing CD11c at 1200 ppm administered as rodent chow for 10 to 24 weeks (reference value: 34.7 to 54.3 %); assay type: functional; settings: route po, time 10-24 weeks
# [2] = system: Mus musculus; test: Prevention of Apc gene downregulation in 5XFAD mouse hippocampus at 1200 ppm administered as rodent chow starting from 1.5 months and measured after 7 months by Nanostring analysis; assay type: functional, tissue-based; settings: route po, time 5.5 months
# [3] = molecular target: Serine/threonine-protein kinase Nek6 (Homo sapiens, UniProt Q9HC98); test: Inhibition of NEK6 (unknown origin)
# Chain of Serine/threonine-protein kinase Nek6 (Q9HC98 whole entry): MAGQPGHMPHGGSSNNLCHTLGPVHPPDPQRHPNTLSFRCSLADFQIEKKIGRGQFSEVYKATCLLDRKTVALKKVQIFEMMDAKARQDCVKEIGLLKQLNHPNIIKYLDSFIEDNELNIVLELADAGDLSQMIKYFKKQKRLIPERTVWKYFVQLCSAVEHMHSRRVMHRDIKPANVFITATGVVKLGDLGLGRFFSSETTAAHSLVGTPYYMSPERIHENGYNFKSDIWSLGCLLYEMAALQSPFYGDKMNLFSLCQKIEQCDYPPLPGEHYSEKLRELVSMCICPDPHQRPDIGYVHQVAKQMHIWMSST
# [4] = molecular target: Tyrosine-protein kinase JAK2 (Homo sapiens, UniProt O60674); test: Inhibition of JAK2 (unknown origin)
# Chain of Tyrosine-protein kinase JAK2 (O60674 whole entry): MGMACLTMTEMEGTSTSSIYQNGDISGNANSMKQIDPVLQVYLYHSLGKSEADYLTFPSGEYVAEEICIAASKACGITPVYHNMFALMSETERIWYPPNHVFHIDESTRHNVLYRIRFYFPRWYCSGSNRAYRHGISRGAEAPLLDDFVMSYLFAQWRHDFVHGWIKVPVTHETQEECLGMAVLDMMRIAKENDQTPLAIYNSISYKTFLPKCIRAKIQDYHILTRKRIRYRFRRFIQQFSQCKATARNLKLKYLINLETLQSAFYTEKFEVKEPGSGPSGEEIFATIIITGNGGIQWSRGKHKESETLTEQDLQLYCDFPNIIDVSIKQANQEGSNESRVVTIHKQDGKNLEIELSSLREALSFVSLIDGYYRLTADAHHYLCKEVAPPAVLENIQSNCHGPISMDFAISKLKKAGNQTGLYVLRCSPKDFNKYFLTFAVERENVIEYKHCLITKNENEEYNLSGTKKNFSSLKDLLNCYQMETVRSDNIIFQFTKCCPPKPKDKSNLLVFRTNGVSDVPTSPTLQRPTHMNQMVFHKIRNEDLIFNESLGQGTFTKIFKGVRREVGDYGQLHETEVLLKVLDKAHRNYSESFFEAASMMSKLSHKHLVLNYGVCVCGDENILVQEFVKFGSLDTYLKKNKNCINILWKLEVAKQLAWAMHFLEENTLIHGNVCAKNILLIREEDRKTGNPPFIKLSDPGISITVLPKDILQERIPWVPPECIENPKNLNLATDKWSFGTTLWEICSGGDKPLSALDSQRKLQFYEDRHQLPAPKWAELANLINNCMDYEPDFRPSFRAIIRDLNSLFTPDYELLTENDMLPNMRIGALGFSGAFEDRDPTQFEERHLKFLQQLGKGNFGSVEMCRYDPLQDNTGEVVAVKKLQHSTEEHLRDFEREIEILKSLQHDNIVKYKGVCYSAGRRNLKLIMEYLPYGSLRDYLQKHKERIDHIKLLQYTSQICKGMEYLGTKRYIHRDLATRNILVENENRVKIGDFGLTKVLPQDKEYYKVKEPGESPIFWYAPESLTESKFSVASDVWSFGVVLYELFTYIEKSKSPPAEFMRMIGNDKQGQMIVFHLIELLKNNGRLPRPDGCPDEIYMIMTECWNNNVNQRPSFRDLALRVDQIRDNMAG
# [5] = molecular target: T1, Macrophage colony-stimulating factor 1 receptor (Mus musculus) (UniProt P09581); test: In vivo inhibition of CSF1R in wildtype mouse assessed as number of Iba1 positive cells per FOV in thalamus cortex at 1200 ppm administered as rodent chow starting from 1.5 months to 4 months followed by compound removal and measured after 1 months by immunolabelling based confocal microscopic analysis (reference value: 232 to 320); assay type: functional; settings: route po, time 2.5 months
# T1 sequence (whole entry): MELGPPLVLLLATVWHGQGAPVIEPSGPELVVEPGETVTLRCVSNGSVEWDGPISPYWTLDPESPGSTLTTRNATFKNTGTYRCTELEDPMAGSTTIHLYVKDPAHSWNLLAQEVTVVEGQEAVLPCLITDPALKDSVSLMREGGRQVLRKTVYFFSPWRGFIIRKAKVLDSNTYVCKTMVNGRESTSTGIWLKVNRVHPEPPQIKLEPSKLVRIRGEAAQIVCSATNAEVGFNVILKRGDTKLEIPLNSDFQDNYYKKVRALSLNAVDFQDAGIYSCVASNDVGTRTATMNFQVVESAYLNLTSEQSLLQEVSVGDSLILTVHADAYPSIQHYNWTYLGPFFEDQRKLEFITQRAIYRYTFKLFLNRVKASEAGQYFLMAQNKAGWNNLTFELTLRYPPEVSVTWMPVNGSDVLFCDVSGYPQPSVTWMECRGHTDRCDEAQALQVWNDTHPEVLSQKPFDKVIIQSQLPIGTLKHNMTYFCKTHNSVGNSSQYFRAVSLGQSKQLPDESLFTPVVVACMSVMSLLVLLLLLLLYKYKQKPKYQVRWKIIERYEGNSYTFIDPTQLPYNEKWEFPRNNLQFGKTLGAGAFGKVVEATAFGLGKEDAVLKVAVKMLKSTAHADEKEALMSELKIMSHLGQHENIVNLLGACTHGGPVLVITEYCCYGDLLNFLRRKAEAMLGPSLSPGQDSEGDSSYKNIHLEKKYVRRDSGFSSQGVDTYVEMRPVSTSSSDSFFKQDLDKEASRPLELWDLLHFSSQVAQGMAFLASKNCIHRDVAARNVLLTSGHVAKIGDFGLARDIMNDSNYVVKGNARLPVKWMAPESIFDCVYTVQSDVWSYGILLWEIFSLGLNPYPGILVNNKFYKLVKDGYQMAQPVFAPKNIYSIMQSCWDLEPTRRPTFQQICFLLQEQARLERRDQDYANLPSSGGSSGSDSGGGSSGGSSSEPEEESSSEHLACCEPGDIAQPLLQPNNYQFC
# [6] = Cmax in female rat at 45 mg/kg, po administered as single dose via gavage; assay type: ADME, organism-based; settings: in vivo
# [7] = system: Mus musculus; test: Antialzheimer activity in 5XFAD mouse assessed as reduction in plaque formation by measuring average plaque volume in somatosensory cortex at 1200 ppm administered as rodent chow starting from 1.5 months and measured after 4 months by immunolabeling based confocal microscopic analysis; assay type: functional; settings: route po, time 2.5 months, 1825 h
# [8] = molecular target: CDK9/cyclin T1 (Homo sapiens, UniProt P50750); test: Inhibition of CDK9/CyclinT1 (unknown origin); assay type: protein-complex assay
# Chain of CDK9/cyclin T1 (O60563 whole entry): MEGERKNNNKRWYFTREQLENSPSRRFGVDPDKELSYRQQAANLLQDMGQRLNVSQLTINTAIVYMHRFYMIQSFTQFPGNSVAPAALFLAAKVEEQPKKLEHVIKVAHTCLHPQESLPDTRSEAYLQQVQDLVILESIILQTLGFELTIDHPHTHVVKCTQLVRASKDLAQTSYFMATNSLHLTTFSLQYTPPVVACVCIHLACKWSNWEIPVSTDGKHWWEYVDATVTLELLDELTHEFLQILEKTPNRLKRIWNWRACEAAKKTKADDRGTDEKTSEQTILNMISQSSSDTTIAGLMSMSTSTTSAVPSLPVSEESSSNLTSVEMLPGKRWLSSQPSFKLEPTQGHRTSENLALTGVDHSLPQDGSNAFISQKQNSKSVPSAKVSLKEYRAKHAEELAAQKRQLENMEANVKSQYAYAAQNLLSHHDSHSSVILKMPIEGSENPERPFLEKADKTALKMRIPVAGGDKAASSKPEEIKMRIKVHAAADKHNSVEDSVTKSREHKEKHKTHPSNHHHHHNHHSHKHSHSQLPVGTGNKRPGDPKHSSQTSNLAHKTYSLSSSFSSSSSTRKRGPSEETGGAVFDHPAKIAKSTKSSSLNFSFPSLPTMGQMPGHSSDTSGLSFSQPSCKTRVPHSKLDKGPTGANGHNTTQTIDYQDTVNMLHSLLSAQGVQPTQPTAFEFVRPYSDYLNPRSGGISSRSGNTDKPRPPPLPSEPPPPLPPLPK
# Chain of CDK9/cyclin T1 (P50750 whole entry): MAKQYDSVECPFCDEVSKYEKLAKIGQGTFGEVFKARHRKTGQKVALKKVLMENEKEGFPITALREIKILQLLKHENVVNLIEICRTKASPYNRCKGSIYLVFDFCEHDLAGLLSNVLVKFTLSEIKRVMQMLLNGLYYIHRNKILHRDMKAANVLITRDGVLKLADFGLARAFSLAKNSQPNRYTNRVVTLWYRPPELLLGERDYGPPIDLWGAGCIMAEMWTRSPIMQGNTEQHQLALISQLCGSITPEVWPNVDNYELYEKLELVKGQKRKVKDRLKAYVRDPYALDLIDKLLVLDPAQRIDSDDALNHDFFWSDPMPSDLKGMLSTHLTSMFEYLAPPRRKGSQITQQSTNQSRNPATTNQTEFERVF
# [9] = Prevention of Dynll1 gene downregulation in 5XFAD mouse hippocampus assessed as percent change in Reads Per kilo base per Million mapped reads at 1200 ppm administered as rodent chow starting from 1.5 months and measured after 7 months by RNA-Seq analysis (reference value: 79.087 to 86.108 %); assay type: functional; settings: route po, time 5.5 months, 4015 h
# [10] = Oral bioavailability in mouse at 45 mg/kg administered as single via gavage; assay type: ADME, organism-based; settings: in vivo
# [11] = system: Mus musculus; test: Effect on APP processing pathway in 5XFAD mouse assessed as C-terminal PS1 protein signal intensity in cortex at 1200 ppm administered as rodent starting from 1.5 months and measured after 7 months (reference value: 42.868 to 145.444 %); assay type: functional; settings: route po, time 5.5 months, 4015 h
# [12] = system: Mus musculus; test: Antialzheimer activity in 5XFAD mouse assessed as percent change in claudin-5 intensity of retro spinal cortex at 1200 ppm administered as rodent chow starting from 1.5 months and measured after 4 months by immunolabeling analysis relative to control; assay type: functional; settings: route po, time 2.5 months, 1825 h
# [13] = molecular target: Serine/threonine-protein kinase PLK3 (Homo sapiens, UniProt Q9H4B4); test: Inhibition of PLK3 (unknown origin)
# [14] = system: Mus musculus; test: Antialzheimer activity in 5XFAD mouse assessed as amyloidbeta38 level in detergent soluble cortex fraction measured per microgram protein at 1200 ppm administered as rodent chow starting from 1.5 months and measured after 7 months by ELISA (reference value: 0 to 0.014 pg); assay type: functional; settings: route po, time 5.5 months, 4015 h
# Outline: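 PLX5622 at 1200 ppm in chow given to 5xFAD mice from 1.5 months to 4 or 7 months of age; cortex and thalamus homogenized in TPER (detergent-soluble), pellets re-homogenized in 70% formic acid and spun 100,000 g, 1 h, 4 °C (insoluble); protein by Bradford/Lowry; Aβ species measured by Meso Scale electrochemiluminescence immunoassay, normalized to protein; n = 7–8 per group at 7 months.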
# [15] = system: Mus musculus; test: Effect on APP processing pathway in wildtype mouse assessed as full length APP protein signal intensity in cortex at 1200 ppm administered as rodent starting from 1.5 months and measured after 7 months (reference value: 0.124 to 27.917 %); assay type: functional; settings: route po, time 5.5 months, 4015 h
# [16] = molecular target: Rho-associated protein kinase 2 (Homo sapiens, UniProt O75116); test: Inhibition of ROCK2 (unknown origin)
# Chain of Rho-associated protein kinase 2 (O75116 whole entry): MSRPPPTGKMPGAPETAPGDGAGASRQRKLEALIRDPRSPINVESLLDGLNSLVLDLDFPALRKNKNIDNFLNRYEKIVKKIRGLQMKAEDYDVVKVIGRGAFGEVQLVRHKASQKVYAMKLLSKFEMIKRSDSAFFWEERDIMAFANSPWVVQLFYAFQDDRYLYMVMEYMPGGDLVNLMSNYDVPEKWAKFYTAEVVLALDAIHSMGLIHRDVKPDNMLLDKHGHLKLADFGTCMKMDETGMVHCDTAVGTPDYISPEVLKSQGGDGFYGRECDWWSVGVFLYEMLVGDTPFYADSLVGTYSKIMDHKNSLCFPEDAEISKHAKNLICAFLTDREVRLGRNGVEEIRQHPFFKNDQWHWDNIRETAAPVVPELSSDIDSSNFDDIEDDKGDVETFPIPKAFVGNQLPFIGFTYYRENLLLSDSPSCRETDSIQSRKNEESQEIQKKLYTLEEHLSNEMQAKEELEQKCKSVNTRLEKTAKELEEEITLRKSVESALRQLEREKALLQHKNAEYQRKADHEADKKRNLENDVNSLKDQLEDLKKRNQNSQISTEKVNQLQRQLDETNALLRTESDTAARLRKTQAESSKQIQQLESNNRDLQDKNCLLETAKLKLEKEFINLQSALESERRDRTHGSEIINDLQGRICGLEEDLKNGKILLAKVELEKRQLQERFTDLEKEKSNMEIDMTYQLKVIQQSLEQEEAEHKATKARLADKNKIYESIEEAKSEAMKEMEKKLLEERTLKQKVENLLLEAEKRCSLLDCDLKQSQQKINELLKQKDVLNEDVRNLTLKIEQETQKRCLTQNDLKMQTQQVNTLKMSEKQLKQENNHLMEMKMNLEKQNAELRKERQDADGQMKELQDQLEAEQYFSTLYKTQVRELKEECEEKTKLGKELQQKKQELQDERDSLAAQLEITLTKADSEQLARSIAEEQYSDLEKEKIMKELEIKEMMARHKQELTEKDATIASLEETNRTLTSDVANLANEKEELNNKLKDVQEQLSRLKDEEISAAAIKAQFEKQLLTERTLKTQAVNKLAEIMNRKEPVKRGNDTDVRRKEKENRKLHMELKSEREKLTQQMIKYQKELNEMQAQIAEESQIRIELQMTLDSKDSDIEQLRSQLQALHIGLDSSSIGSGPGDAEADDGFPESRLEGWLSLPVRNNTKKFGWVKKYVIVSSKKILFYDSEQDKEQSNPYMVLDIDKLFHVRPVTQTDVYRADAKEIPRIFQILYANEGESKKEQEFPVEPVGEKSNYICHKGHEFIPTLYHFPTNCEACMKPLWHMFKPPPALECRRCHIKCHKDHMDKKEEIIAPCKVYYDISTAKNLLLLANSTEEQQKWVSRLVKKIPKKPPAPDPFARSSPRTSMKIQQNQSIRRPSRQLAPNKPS
# [17] = Effect on Itgax gene expression in 5XFAD mouse cortex at 1200 ppm administered as rodent chow starting from 1.5 months and measured after 7 months by RNA-Seq analysis (reference value: 1.746 to 3.999 RPKM); assay type: functional; settings: route po, time 5.5 months, 4015 h
# [18] = system: Mus musculus; test: Antialzheimer activity in 5XFAD mouse assessed as number of Thio-S positive plaques per FOV in […] cortex at 1200 ppm administered as rodent chow starting from 1.5 months and measured after 7 months by Thio-S staining based confocal microscopic analysis (reference value: 52 to 140); assay type: functional; settings: route po, time 5.5 months, 4015 h
# [19] = molecular target: Phosphatidylinositol 4-kinase beta (Homo sapiens, UniProt Q9UBF8); test: Inhibition of PI4KB (unknown origin)
# Chain of Phosphatidylinositol 4-kinase beta (Q9UBF8 whole entry): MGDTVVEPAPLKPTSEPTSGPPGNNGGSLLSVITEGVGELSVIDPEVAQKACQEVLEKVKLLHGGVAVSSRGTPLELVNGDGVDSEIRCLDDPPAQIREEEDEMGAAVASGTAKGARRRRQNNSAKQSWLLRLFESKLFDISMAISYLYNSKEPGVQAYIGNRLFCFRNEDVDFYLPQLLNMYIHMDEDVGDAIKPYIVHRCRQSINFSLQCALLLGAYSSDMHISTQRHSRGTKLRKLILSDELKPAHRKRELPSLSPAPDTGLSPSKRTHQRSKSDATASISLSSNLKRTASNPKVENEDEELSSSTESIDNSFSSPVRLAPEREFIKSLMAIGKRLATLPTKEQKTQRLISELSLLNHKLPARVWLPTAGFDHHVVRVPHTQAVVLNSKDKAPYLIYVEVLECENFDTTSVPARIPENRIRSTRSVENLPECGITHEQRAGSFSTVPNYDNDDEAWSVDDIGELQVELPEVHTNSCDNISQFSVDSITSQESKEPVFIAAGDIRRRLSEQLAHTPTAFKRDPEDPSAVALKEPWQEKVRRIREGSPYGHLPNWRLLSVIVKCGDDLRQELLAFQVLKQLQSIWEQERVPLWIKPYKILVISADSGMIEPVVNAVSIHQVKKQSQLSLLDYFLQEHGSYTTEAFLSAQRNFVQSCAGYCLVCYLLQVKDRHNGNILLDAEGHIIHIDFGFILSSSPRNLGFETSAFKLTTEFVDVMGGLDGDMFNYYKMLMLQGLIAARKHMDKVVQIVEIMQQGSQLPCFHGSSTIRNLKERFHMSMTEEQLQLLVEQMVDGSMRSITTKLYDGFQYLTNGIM
# [20] = molecular target: Serine/threonine-protein kinase Nek9 (Homo sapiens, UniProt Q8TD19); test: Inhibition of NEK9 (unknown origin)
# [21] = Drug concentration in 5XFAD mouse brain at 600 ppm administered as rodent chow starting from 1.5 months and measured after 5 months; assay type: ADME, tissue-based; settings: route po, time 3.5 months, read-out: Ct
# Outline: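 WT or 5xFAD mice were fed PLX3397 in AIN-76A chow at 600 ppm or 75 ppm from 1.5 to 5 months of age. Terminal brain and plasma drug concentrations were determined at study end.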
structure (smiles),measurement,setting,value
COc1ncc(F)cc1CNc1ccc(Cc2c[nH]c3ncc(C)cc23)c(F)n1 [PLX-5622],Activity,[1],31.4%
same,Activity,[2],Active
same,IC50,[3],> 1 µM
same,IC50,[4],> 1 µM
same,Activity,[5],270
same,Cmax,[6],15600 ng/mL
same,Activity,[7],1533.351 um3
same,IC50,[8],> 1 µM
same,Activity,[9],96.141%
same,bioavailability,[10],59%
same,Activity,[11],12.015%
same,Activity,[12],33.704%
same,IC50,[13],> 1 µM
same,Activity,[14],0 pg
same,Activity,[15],0.823%
same,IC50,[16],> 1 µM
same,Activity,[17],0.086 RPKM
same,Activity,[18],17
same,IC50,[19],> 1 µM
same,IC50,[20],> 1 µM
FC(F)(F)c1ccc(CNc2ccc(Cc3c[nH]c4ncc(Cl)cc34)cn2)cn1 [PEXIDARTINIB],concentration at 2555 h,[21],5.6 µM
